Experimental data reported in ChEMBL document CHEMBL4145455, “Design, synthesis and evaluation of novel phenyl propionamide derivatives as non-nucleoside hepatitis B virus inhibitors” (Eur J Med Chem, 2018).

Experiments:
[1] = Selectivity index, ratio of CC50 for human HepG2(2.2.15) cells to IC50 for antiviral activity against lamivudine/entecavir resistant HBV harboring reverse transcriptase L180M/M204V/T184L mutant infected in human HepG2(2.2.15) cells; type: toxicity, cell-based; conditions: read-out: Ratio CC50/IC50
Method in brief: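 SI = CC50/IC50. CC50 comes from HepG2 2.2.15 cells grown to confluence and treated for 72 h, with MTT absorbance at 490 nm relative to untreated cells, in triplicate. IC50 comes from mutant-plasmid-transfected HepG2 cells treated for 72 h, with HBV DNA measured by real-time PCR.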

Hepatitis B virus [2] = assay: Antiviral activity against HBV infected in human HepG2(2.2.15) cells assessed as inhibition of intracellular viral pregenomic RNA expression at 1 uM after 6 days by TRIzol reagent based RT-PCR method relative to control; type: functional; conditions: HepG2 2.2.15, 144 h
Method in brief: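 HepG2 2.2.15 cells at 6×10^5 per well treated 6 days at 1 μM; total cellular RNA extracted and intracellular HBV pgRNA quantified by real-time PCR.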

Hepatitis B virus [3] = assay: Antiviral activity against lamivudine/entecavir resistant HBV harboring reverse transcriptase L180M/M204V/T184L mutant infected in human […] after 72 hrs by RT-PCR method; type: functional, organism-based
Method in brief: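 HepG2 cells (2×10^5 per well) were plated, incubated overnight, then transiently transfected for 24 h with a plasmid carrying the full HBV genome with rtL180M + rtM204V + rtT184L. Medium was discarded, cells washed with PBS, then treated across a dose range in fresh medium for 72 h. Intracellular HBV DNA replicative intermediate was quantified by real-time PCR. IC50 is 50% inhibition of DNA replication.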

[4] = Selectivity index, ratio of CC50 for human HepG2(2.2.15) cells to IC50 for antiviral activity against HBV infected in human HepG2(2.2.15) cells assessed as inhibition of viral DNA replication; type: toxicity, cell-based; conditions: read-out: Ratio CC50/IC50
Method in brief: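 SI calculated as CC50 (72 h MTT, HepG2 2.2.15) divided by IC50 for inhibition of HBV DNA replication measured by real-time PCR.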

Hepatitis B virus [5] = assay: Antiviral activity against lamivudine/entecavir resistant HBV harboring reverse transcriptase L180M/M204V/T184L mutant infected in human HepG2 cells assessed as inhibition of viral DNA replication at 100 uM after 72 hrs by RT-PCR method relative to control; conditions: HepG2, 72 h
Hepatitis B virus [6] = assay: Antiviral activity against HBV infected in human […] cells assessed as inhibition of viral DNA replication at 100 uM after 72 hrs by RT-PCR method relative to control; type: functional
Method in brief: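 HepG2 cells (2×10^5/well) transfected overnight-plated, 24 h with plasmid carrying wild-type or rtL180M+rtM204V+rtT184L resistant HBV; after PBS wash, fresh medium with lamivudine 100 μM, entecavir 10 μM, or test compounds 1 μM (one at 10 μM) for 72 h; replicative intermediate HBV DNA measured by real-time PCR.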

Hepatitis B virus [7] = assay: Antiviral activity against HBV infected in human HepG2(2.2.15) cells assessed as inhibition of viral DNA replication at 20 uM after 6 days by RT-PCR method relative to control; type: functional; conditions: HepG2 2.2.15, 144 h
Method in brief: (§1)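 HepG2 2.2.15 cells (stable HBV genome; DMEM, 10% FBS, G418 0.38 mg/mL) seeded 2×10^5/well, recovered 24 h, then compound in assay medium (single 20 or 4 μM, or dose series for IC50), medium changed every 2 days; after 6 days HBV DNA extracted and quantified by real-time PCR. Mean ± SD, ≥3 independent experiments in duplicate.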

[8] = Cytotoxicity against human HepG2(2.2.15) cells assessed as reduction in cell viability after 72 hrs by MTT assay; type: cell-based
Method in brief: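 Confluent HepG2 2.2.15 cells exposed to graded compound concentrations for 72 h alongside untreated controls on each plate; viability by MTT uptake, absorbance 490 nm relative to untreated cells; CC50 = concentration killing 50% of cells. Three replicates.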

Hepatitis B virus [9] = assay: Antiviral activity against HBV infected in human HepG2(2.2.15) cells assessed as inhibition of viral DNA replication after 6 days by RT-PCR method; type: functional, organism-based; conditions: HepG2 2.2.15, 144 h; method in brief: as §1

Nc1ccn([C@@H]2CS[C@H](CO)O2)c(=O)n1 [LAMIVUDINE]
selectivity ratio [1]: < 1
inhibition at 1 µM (Hepatitis B virus [2]): 0.81%
IC50 (Hepatitis B virus [3]): > 100 µM
selectivity ratio [4]: > 1000
inhibition at 100 µM (Hepatitis B virus [5]): 19.4%
inhibition at 100 µM (Hepatitis B virus [6]): 94.3%
inhibition at 20 µM (Hepatitis B virus [7]): 92.7%
CC50 at 72 h [8]: > 100 µM
IC50 (Hepatitis B virus [9]): < 0.1 µM
